Test results reported in ChEMBL document CHEMBL1156269, “Biological and biophysical properties of the histone deacetylase inhibitor suberoylanilide hydroxamic acid are affected by the presence of short alkyl groups on the phenyl ring” (J Med Chem, 2010).
Active and inactive are the calls of the source. The rule behind the calls is not given here.

System: Caco-2
Experiment: Induction of P21WAF1 gene expression in human Caco-2 cells at 5 uM after 24 hrs by Western blotting
Format: functional, cell-based
Method in brief: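 Caco-2 cells were plated at 3×10⁵/well one day before treatment, then exposed for 24 h at 1 or 5 μM. Cells were scraped into PBS and protein was quantified. Equal protein was run on 12% SDS-PAGE and transferred to nitrocellulose. Blots were probed with mouse anti-p21 (1/1000, milk buffer) and an HRP secondary, with chemiluminescent detection; actin served as loading check.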

O=C(CCCCCCC(=O)Nc1ccccc1)NO
Activity: inactive
